For series [1], the target named is T1, Epidermal growth factor receptor (Homo sapiens, UniProt P00533). Put plainly: Inhibition of human wild type GST-tagged EGFR kinase domain expressed in Sf9 cells by luminescence assay. It counts as cell-based.
For series [2], the target named is Epidermal growth factor receptor (Homo sapiens, UniProt P00533, L858R). Put plainly: Inhibition of human GST-tagged EGFR L834R mutant expressed in Sf9 cells by luminescence assay. Format: cell-based.
The species entered for series [3] is Homo sapiens. Nature of the series: Toxicity in human assessed as occurrence of rash. Format: organism-based. Particulars: in vivo.
Series [4] is filed under the species Homo sapiens. Nature of the series: Toxicity in human assessed as occurrence of diarrhea. It counts as organism-based. Particulars: in vivo.
The target of series [5] is Cyclin-dependent kinase 2 (Homo sapiens) (UniProt P24941). Nature of the series: Inhibition of CDK2 (unknown origin) at 1 uM relative to control. The gist of the method: (§1)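 Single-concentration profiling at 1 μM across a 317-kinase panel that includes wild-type and mutant EGFR and HER2. Activity of each kinase is given as percent inhibition relative to control.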
Series [6] has as its target Epidermal growth factor receptor (Homo sapiens) (UniProt P04626+P00533+Q15303+P21860). Nature of the series: Inhibition of EGFR L837Q mutant (unknown origin) at 1 uM relative to control. Format: protein assay. Summed up: as §1
Series [7] concerns Epidermal growth factor receptor (Homo sapiens), P00533 [L834R]. Put plainly: Inhibition of EGFR L834R mutant (unknown origin) at 1 uM relative to control. It counts as protein assay. The gist of the method: as §1
The test system of series [8] is Epidermal growth factor receptor (Homo sapiens), P04626+P00533+Q15303+P21860 [UNDEFINED MUTATION]. Nature of the series: Inhibition of EGFR T766M mutant (unknown origin) at 1 uM relative to control. Format: protein assay. The gist of the method: as §1
The target in series [9] is T1, Epidermal growth factor receptor. Put plainly: Inhibition of wild type EGFR (unknown origin) at 1 uM relative to control. The gist of the method:
as §1

Series [10] relates to Epidermal growth factor receptor (Homo sapiens), P00533 [L858R]. Nature of the series: Ratio of gefitinib IC50 to compound IC50 for human GST-tagged EGFR L834R mutant.
The subject of series [11] is Epidermal growth factor receptor (Homo sapiens), P04626+P00533+Q15303+P21860 [UNDEFINED MUTATION]. Nature of the series: Inhibition of EGFR T766M/L834R mutant (unknown origin) at 1 uM relative to control. Format: protein assay. The gist of the method: as §1
Series [12] concerns the target T1, Epidermal growth factor receptor. Put plainly: Ratio of gefitinib IC50 to compound IC50 for human wild type GST-tagged EGFR kinase domain.

pIC50: −log10 of the molar value. A value given as a limit tells only on which side of the number the result lay.

Take `OC[C@@H](Nc1ncnc2oc(-c3ccccc3)c(-c3ccccc3)c12)c1ccccc1`: the values for the pIC50 in series [1] and in series [2] were 6.41 and 7.28, respectively.
The corresponding values for `C[C@@H](Nc1ncnc2oc(-c3ccccc3)c(-c3ccccc3)c12)c1ccccc1` are 5.52 and 6.47.
The corresponding values for `Nc1cccc(-c2c(-c3ccccc3)oc3ncnc(N[C@H](CO)c4ccccc4)c23)c1` are 6.69 and 7.66.
The like results for `CC[C@@H](Nc1ncnc2oc(-c3ccccc3)c(-c3ccccc3)c12)c1ccccc1` were, in that order, less than 5.00 and less than 5.00.
As for `CN(C)CC(=O)Nc1cccc(-c2c(-c3ccccc3)oc3ncnc(N[C@H](CO)c4ccccc4)c23)c1`, the pIC50 (in general, −log10 of the IC50, conventionally taken in molar units) in [1] is 7.32; in series [2], 8.40.
Take `CC(=O)Nc1ccc(-c2c(-c3ccccc3)oc3ncnc(N[C@H](CO)c4ccccc4)c23)cc1`: the pIC50 is 6.75 in series [1] and 7.64 in [2].
The corresponding values for `CC(=O)Nc1cccc(-c2c(-c3ccccc3)oc3ncnc(N[C@H](CO)c4ccccc4)c23)c1` are 6.66 and 7.54.
For `OC[C@@H](Nc1ncnc2oc(-c3ccccc3)c(-c3ccoc3)c12)c1ccccc1`, the negative logarithm of the IC50 (pIC50) in series [1] was 6.45; in [2] it was 7.36.
On to `OC[C@@H](Nc1ncnc2oc(-c3ccccc3)c(Cl)c12)c1ccccc1`, for which the pIC50 was 6.23 in series [1] and 6.77 in series [2].
The like results for `OC[C@@H](Nc1ncnc2oc(-c3ccccc3)c(-c3ccco3)c12)c1ccccc1` were, in that order, 6.36 and 7.14.
For `CN(C)C/C=C/C(=O)Nc1cc2c(Nc3ccc(F)c(Cl)c3)ncnc2cc1O[C@@H]1CCOC1`, the figures for the Activity in [3] and in [4] were 62% and 95%, respectively.
`CN(C)CCC(=O)Nc1cccc(-c2c(-c3ccccc3)oc3ncnc(N[C@H](CO)c4ccccc4)c23)c1`: the inhibition (as a rule, the relative decrease from the control value, in per cent) in series [5] is -4%; in series [6] it was 106%; in [7] it was 100%; in series [8], 50%; in series [9], 99%; in series [11], 80%. The Ratio IC50 in series [10] is 7; in series [12], 4. For the same molecule, the pIC50 in series [1] is 8.10; in series [2], 8.70.
For the molecule `CN(C)CCCCC(=O)Nc1cccc(-c2c(-c3ccccc3)oc3ncnc(N[C@H](CO)c4ccccc4)c23)c1`, the pIC50 is 7.47 in [1] and 8.40 in series [2].
The corresponding values for `CN(C)CCCC(=O)Nc1cccc(-c2c(-c3ccccc3)oc3ncnc(N[C@H](CO)c4ccccc4)c23)c1` are 7.54 and 7.47.
The like results for `CN(C)CCCCCC(=O)Nc1cccc(-c2c(-c3ccccc3)oc3ncnc(N[C@H](CO)c4ccccc4)c23)c1` were, in that order, 5.36 and 6.31.
The corresponding values for `COC(=O)[C@@H](Nc1ncnc2oc(-c3ccccc3)c(-c3ccccc3)c12)c1ccccc1` are 5.10 and 5.84.
For `CC(C)CCCC(=O)Nc1cccc(-c2c(-c3ccccc3)oc3ncnc(N[C@H](CO)c4ccccc4)c23)c1`, the pIC50 in [1] and in series [2] was less than 4.60 in each case.
With `O=[N+]([O-])c1cccc(-c2c(-c3ccccc3)oc3ncnc(N[C@H](CO)c4ccccc4)c23)c1`, the pIC50 is 6.09 in series [1] and 7.31 in [2].

(Values after ChEMBL document CHEMBL2346524, “Protein kinase inhibitor design by targeting the Asp-Phe-Gly (DFG) motif: the role of the DFG motif in the design of epidermal growth factor receptor inhibitors” (J Med Chem, 2013).)
